# Assay results as given in article PMC3529145 (Bioconjugate chemistry, 2012).
# No end group written: not given here.
# Tests used:
# Format in all cases: in vivo, mouse
# [1] = tested on: LNCaP tumor; assay: Small-animal PET imaging, LNCaP tumor xenograft; settings: for radioactivity accumulation in LNCaP tumor (PET): PET ROI analysis, i.v. tail vein, dual tumor bearing mice n = 4
# In short: (§1)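 Male athymic nude mice carried LNCaP (right shoulder, implanted 14 days earlier) and PC-3 (left shoulder) xenografts, each 100–200 mm3 (n = 4). Dosing was by tail vein: 160–170 μCi of labelled peptide in 200 μL 3% EtOH/saline, or 260 μCi of control peptide in 200 μL PBS. Static 15-min microPET scans were taken at 2 and 4 h under isoflurane. Decay-corrected ROI values were expressed as %ID/g by phantom calibration.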
# [2] = tested on: PC-3 tumor; assay: Small-animal PET imaging, PC-3 tumor xenograft; settings: PET ROI analysis, i.v. tail vein, dual tumor bearing mice n = 4
# In short: as §1
# [3] = tested on: LNCaP tumors; assay: Postmortem biodistribution, LNCaP tumor uptake and tumor-to-tissue ratios; settings: for LNCaP Tumor/kidney ratio: biodistribution
Substance,radioactivity accumulation in LNCaP tumor (PET) ([1]; 2 h p.i.),radioactivity accumulation in LNCaP tumor (PET) ([1]; 4 h p.i.),radioactivity accumulation in PC-3 tumor (PET) ([2]; 2 h p.i.),radioactivity accumulation in PC-3 tumor (PET) ([2]; 4 h p.i.),LNCaP Tumor/kidney ratio ([3]; 2 h p.i.),LNCaP Tumor/kidney ratio ([3]; 4 h p.i.),"LNCaP Tumor/liver ratio ([3]; mouse, in vivo)","tumor accumulation observed by PET (in words) ([1]; PET images of mice bearing LNCaP and PC-3 tumors, negative control)","LNCaP Tumor/blood ratio ([3]; mouse, in vivo)","LNCaP Tumor/muscle ratio ([3]; mouse, in vivo)"
ACEQNPIYWARYADWLFTTPLLLLDLALLVDADEGTG-CO2H [[^18F]-4a],8.3 ± 1.5 %ID/g,8.5 ± 1.3 %ID/g,4.2 ± 0.4 %ID/g,5.4 ± 0.5 %ID/g,0.3,0.3,0.2,,,
ACEQNPIYWARYAKWLFTTPLLLLKLALLVDADEGTG-OH [[^18F]-5],,,,,0.4,,0.2,lack of any tumor accumulation,0.1,0.4
